Active and inactive are the calls of the source.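 Rule for the calls: active = fold change of 10 or more over vehicle in p21 reporter light; inactive = fold change below 10.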
Target: Cyclin-dependent kinase inhibitor 1 (Homo sapiens) (UniProt P38936)
Assay: p21-luciferase fusion stabilization in HeLa – cell-based, luminescence, powder samples, selectivity assay for Wee1 degradation inhibitor project, late-stage follow-up (AID 463170)
Conditions: at 0.1 µM, stronger effect = higher value
In short: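 Test system – transfected HeLa cells with p21-luciferase fusion · Technique – luciferase luminescence from the p21 fusion reporter · Repeats – four replicate wells per compound · Schedule – 20 h compound treatment, 37 °C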

Chain of Cyclin-dependent kinase inhibitor 1 (Homo sapiens) (P38936 whole entry, looked up, the tested form may be a part): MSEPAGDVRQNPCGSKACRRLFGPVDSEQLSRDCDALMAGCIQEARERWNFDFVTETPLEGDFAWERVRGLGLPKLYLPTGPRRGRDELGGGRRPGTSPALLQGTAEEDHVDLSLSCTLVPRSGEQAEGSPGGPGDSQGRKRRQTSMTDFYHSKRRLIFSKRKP

| Compound | fold change |
| --- | --- |
| c1ccc2[nH]c(CNc3nc(N4CCOCC4)nc4c3ncn4-c3ccsc3)nc2c1 | 2.23 (inactive) |
| O=[N+]([O-])c1cccc2[nH]c(CNc3nc(N4CCOCC4)nc4c3ncn4-c3ccsc3)nc12 | 3.41 (inactive) |
